From paper PMC6431256 (Biochemistry, 2018)

Target: full-length Pin1 (Pin1FL) (Homo sapiens, UniProt Q13526)
Test: NMR 15N-1H HSQC titration, binding to full-length Pin1
How it was run: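 15N-labeled Pin1FL and Pin1WW were expressed separately in M9 medium with 15NH4Cl, induced with 1 mM IPTG at OD600 0.5 for 4 h, and purified by Ni affinity and gel filtration (20 mM HEPES pH 7.5, 50 mM NaCl, 5 mM EDTA; Pin1FL with 1 mM TCEP). Unlabeled phosphopeptides (dialyzed into matching buffer) were titrated at 0–637 µM into 100 µM protein. 1H-15N HSQC spectra were recorded at 25 °C and 600 MHz. Apparent KD was fitted from chemical shift changes, with 15N weighted 0.17.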

Chain of full-length Pin1 (Pin1FL) (Q13526 whole entry): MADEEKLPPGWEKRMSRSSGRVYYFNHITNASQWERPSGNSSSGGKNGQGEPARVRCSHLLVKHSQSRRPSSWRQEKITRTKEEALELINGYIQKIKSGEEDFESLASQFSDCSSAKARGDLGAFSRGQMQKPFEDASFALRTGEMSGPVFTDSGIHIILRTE

interaction strength with Pin1 among H1 peptides (Pin1FL and Pin1WW, in words): fairly low affinity
apparent affinity for full-length Pin1 relative to WW domain (compared with Pin1WW): decrease
Substance: KVAKpSPKKAKAW [H1.5]
